EBV gp42 inh – Epstein-Barr virus gp42 inhibitors, primary screen, biochemical, uHTS, fluorescence polarization | inhibition, % (tested at 21.74 µM) | Fluorescence polarization binding assay, mP read-out | 220,000 compounds, 0.42% hits; in the data active means inhibition above about 50%
Target sequence (Q1HVG2 whole entry, looked up): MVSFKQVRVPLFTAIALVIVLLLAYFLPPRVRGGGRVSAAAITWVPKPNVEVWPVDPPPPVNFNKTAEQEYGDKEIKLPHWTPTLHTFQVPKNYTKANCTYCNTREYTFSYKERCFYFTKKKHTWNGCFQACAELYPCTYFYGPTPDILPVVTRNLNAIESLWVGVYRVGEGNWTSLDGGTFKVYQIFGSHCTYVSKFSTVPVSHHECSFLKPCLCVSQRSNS
CHOP inhibitor – inhibitors of CHOP promoter induction, primary screen, cell-based, unfolded protein response, luciferase reporter | AID 2732, 2010 | CHO-K1 CHOP-promoter luciferase, tunicamycin-induced, 15-18 h | 220,000 compounds, 3.8% hits | inhibition, % at 10 µM;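 active means compounds that reduced the stress-induced luciferase reporter signal by more than about 70% of percent inhibition, limit read from the data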;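 further: 0% = tunicamycin plus vehicle and 100% = wells without tunicamycin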
Tb MetRS inh – T. brucei MetRS inhibitors, primary screen, biochemical, luminescence | AID 624268, 2012 | inhibition, % at 11.9 µM | 360,000 compounds, 0.4% hits | methionyl-tRNA synthetase (Trypanosoma brucei brucei) | purified T. brucei MetRS, ATP depletion, Kinase-Glo luminescence;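 active means inhibition above a per-plate cutoff of the control wells' mean inhibition plus 3 SD, cut at about 5.5% in these data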;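 further: 0% = DMSO wells median and 100% = median of wells with control inhibitor compound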
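Test system – parasite MetRS enzyme · Reagent – substrates ATP, L-methionine and bulk Escherichia coli tRNA · Doses – 11.9 µM compound single dose, 0.9% DMSO · Times – 15 min enzyme-compound preincubation, 2 h reaction, 10 min detection, 25 °C · Signal – Kinase-Glo luminescence, ATP depletion format · Controls – DMSO-only wells as low control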
MPTP block – mitochondrial permeability transition pore inhibitors, primary screen, biochemical, isolated mouse mitochondria, absorbance | 360,000 compounds, 1.4% hits | inhibition, % at 10 µM | Ca2+ swelling absorbance, 30 min;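 active means inhibition of 50% or more, scaled per plate between neutral and stimulator controls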;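 further: 0% = DMSO wells given calcium and 100% = 1 mM EGTA wells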
NR3A LBD binder – binders of NR3A ligand-binding domain, primary screen, biophysical, differential scanning fluorimetry, uHTS; Glutamate receptor ionotropic, NMDA 3A (GRIN3A) ligand-binding domain; NR3A LBD differential scanning fluorimetry, Tm shift; 0% = protein alone, 100% = glycine-bound protein; Tm shift relative to glycine control, % at 25 µM; 340,000 compounds, 2.5% hits;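 active means melting temperature shift of at least 10% of the positive control shift, at one fixed dose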
WT yeast gro inh – growth inhibition of WT strain, primary screen, mitochondrial fusion inhibitor project, WT and mutant strains, chemical genetic; mitochondrial fusion phenotypic screen; inhibition, % at 10 µM; 190,000 compounds, 2.1% hits; in the data active means inhibition above about 58%; tested in S. cerevisiae
CHOP confirm – retest of CHOP induction inhibitors, confirmation, cell-based. shares compounds with CHOP inhibitor. CHO-CHOP promoter luciferase reporter, tunicamycin-induced, luminescence. inhibition, % at 10 µM. 2,100 compounds, 45% hits;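 active means mean of three repeat readings of reporter signal inhibition above a set limit, cut at about 70% in these data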;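 further: 0% = tunicamycin plus vehicle and 100% = wells lacking tunicamycin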
Numbers without * were called inactive; . = no result given. Hits are enriched below; roughly 6.4% of the tested compounds scored in any of these assays.

SMILES | EBV gp42 inh | CHOP inhibitor | Tb MetRS inh | MPTP block | NR3A LBD binder | WT yeast gro inh | CHOP confirm
Cc1ccc(O)c(C=Nc2cc(C)ccc2O)c1 | -16 | 27 | -1 | 3 | 3 | -3 | .
COc1ccc([N+](=O)[O-])cc1NS(=O)(=O)c1ccc(Cl)c(C(=O)Nc2sc3c(c2C#N)CCCCC3)c1 | -3 | 105* | . | . | . | -17 | 52
CC(=O)c1c(C)nn(C(=O)c2cccs2)c1C | 1 | 6 | -1 | -1 | -5 | 5 | .
Cc1ccc(-c2nn(-c3ccccc3)cc2/C=N/NC(=O)c2ccc(Br)o2)cc1 | -6 | 104* | -1 | 49 | -5 | 6 | 121*
Cn1cnc([N+](=O)[O-])c1S(=O)(=O)c1cccc(Cl)c1 | 4 | 109* | -1 | 1 | 0 | 29 | 110*
O=C(Nc1nc2ccccc2n1Cc1ccc(Cl)cc1)c1ccco1 | -13 | 103* | 0 | 3 | -17 | -6 | -53
Cc1ccc2oc(-c3cccc(NC(=O)Cn4cnc5c(=O)n(C)c(=O)n(C)c54)c3)nc2c1 | -4 | 104* | . | . | . | -59 | 69
CNC(=O)NC(=O)C(C)OC(=O)c1oc2ccccc2c1CSc1ccc(Cl)cc1 (stereo not given) | -11 | 98* | -1 | 2 | -27 | 19 | 99*
COCCn1c(SCC(=O)Nc2ncc(C)s2)nc2sc3c(c2c1=O)CCC3 | -13 | 12 | . | . | . | 32 | .
O=C(N/N=C/c1ccc(F)cc1)c1c(O)c2ccccc2[nH]c1=O | -6 | 101* | 0 | 33 | 5 | -1 | 72*
COc1ccc(-c2cnc(OC(C)(C)C)nc2OC(C)(C)C)cc1OC | -13 | 106* | 0 | 0 | 0 | 26 | 89*
Cc1cccc(N/C(N)=N/c2nc(C)c(Cc3ccccc3)c(=O)[nH]2)c1 | 7 | 101* | 0 | -1 | -2 | 0 | 13
C/C=C/C=N/Nc1nc(-c2ccc([N+](=O)[O-])cc2)cs1 | -13 | 98* | 0 | 3 | -2 | 24 | -9
CC(C)C(c1nnnn1C1CCCC1)N(C)C1CCCCC1 (stereo not given) | 2 | 44 | 0 | 2 | 0 | -2 | .
Cc1ccccc1CC(=O)Nc1ccc(S(=O)(=O)N2CCOCC2)cc1 | . | . | 0 | -1 | 1 | . | .
Cc1ccc(N2C(=O)C(Cl)=C(N3CCN(C)CC3)C2=O)c(C)c1 | 8 | 19 | -1 | 0 | -2 | 3 | .
CC(C)C[C@H](N)c1nnc(SCC(=O)Nc2ccc(Br)cc2)o1 | . | . | 0 | -2 | 2 | . | .
Cc1ccc(CN2CC(N3CCC(c4ccccc4)CC3)CS2(=O)=O)cc1 (stereo not given) | . | . | -1 | 1 | . | . | .
Cc1ccc(S(=O)(=O)N2CCOCC2)cc1C(=O)Nc1cccc(S(=O)(=O)N2CCCC2)c1 | -6 | 18 | 0 | -2 | 0 | 3 | .
Cc1nn(C)c(Cl)c1/C=N/OC(=O)c1ccccc1 | 3 | 0 | -1 | -1 | -1 | 0 | .
CCOc1cc(/C=N\NC(=O)Cc2ccccc2)ccc1OCC(=O)Nc1ccc(C)c(C)c1 | 8 | 97* | -1 | -2 | -1 | 9 | 127*
COC(=O)c1sccc1OCc1cccc(OC)c1 | -4 | 14 | -2 | 1 | -2 | -18 | .
O=C(NCCc1ccccc1)C1CCC(CNc2nc(=S)[nH]c3ccccc23)CC1 (stereo not given) | -17 | 104* | -1 | 1 | 0 | -8 | -70
COc1ccccc1NC(=O)CSc1nnc(COc2ccccc2C)o1 | . | . | 0 | -2 | 7 | . | .
COc1ccc(C(=O)/C=C/Nc2ccc(S(=O)(=O)Nc3nc(C)cc(C)n3)cc2)cc1OC | -6 | 36 | -1 | -1 | -19 | 9 | .
SMILES | EBV gp42 inh | CHOP inhibitor | Tb MetRS inh | MPTP block | NR3A LBD binder | WT yeast gro inh | CHOP confirm
COc1ccc(/C=N/NC(=O)c2cccc(NC(C)=O)c2)c(C(=O)O)c1OC | -12 | 7 | -1 | 1 | -1 | -4 | .
CNC(=O)c1cn(-c2ccc(Cl)cc2)c(=O)c2ccccc12 | -7 | 0 | 0 | 0 | 0 | 22 | .
CCNC(=O)NC(=O)C(C)OC(=O)c1oc2ccccc2c1CSC1CCCCC1 (stereo not given) | 7 | 99* | 0 | 2 | 0 | -3 | -2
CC(NC(=O)C1CCC(C(C)(C)C)CC1)C(c1ccccc1)N1CCOCC1 (stereo not given) | -12 | 36 | 0 | 5 | -1 | 19 | .
Cc1cccc(Nc2nc(N)c([N+](=O)[O-])c(NCc3ccccc3)n2)c1 | -2 | 102* | 3 | 7 | 1 | . | 25
CC1=C(C(=O)Nc2ccc(C)cc2C)C(c2ccc(Cl)cc2)n2nc(C(=O)OC(C)C)nc2N1 (stereo not given) | -17 | 105* | 0 | -1 | -14 | -3 | 18
Cc1ccc(NC(=O)CSc2nnc(-c3cccnc3)s2)cc1 | -19 | 8 | 0 | 0 | 1 | 0 | .
Cn1c(=O)c2c(nc(Sc3ncnn3CC(=O)NC(C)(C)C)n2C)n(C)c1=O | -6 | 100* | 1 | 0 | -2 | 28 | 15
CCn1c(C)nc2cc(-c3nnc(-c4c(-c5ccccc5)noc4C)o3)ccc21 | 0 | 102* | -1 | 0 | -32 | 21 | 85*
COc1cccc(C(=O)NC(=S)Nc2ccc(N3CCCC3)cc2)c1 | -1 | -15 | -1 | 0 | -17 | -25 | .
C=CCOC(=O)C1=C(C)NC(SCC(=O)Nc2nccs2)=C(C#N)C1c1cccs1 (stereo not given) | -26 | 99* | -1 | -1 | 1 | -5 | 42
Cn1c(CN2CCCCC2)nc2cc([N+](=O)[O-])ccc21 | 2 | 1 | 0 | -2 | 3 | 12 | .
O=C(CNc1cccc(C(F)(F)F)c1)N/N=C/c1cccc(Br)c1 | 2 | 99* | 1 | 16 | 29* | -3 | 108*
BrC(=C\c1ccccc1)/C=N/n1cnnc1 | -14 | 106* | 0 | 0 | -4 | 16 | -22
CCCCCn1c(CN(C)Cc2ccccc2)nc2c1c(=O)n(C)c(=O)n2C | -24 | -17 | -1 | 0 | -3 | 18 | .
CC(=O)Nc1ccc(S(=O)(=O)NNC(=O)COc2ccc(Cl)cc2Cl)cc1 | -17 | 11 | 0 | -1 | -1 | . | .
N#C/C(=C\c1ccc(OC(=O)c2ccc(Br)s2)cc1)c1nc2ccccc2[nH]1 | 11 | 100* | -1 | 2 | 26* | -4 | 39
O=C(CCl)N1CCN2C(=O)c3ccccc3C12c1ccc(Cl)cc1 (stereo not given) | -5 | 105* | 0 | -1 | 2 | -21 | 113*
COc1ccccc1-c1cc(C(F)(F)F)nc(S(=O)(=O)CCCC(=O)NC(C)C)n1 | 5 | 112* | -2 | -1 | 2 | 8 | 117*
COc1ccc(CCN2C(=O)C(Oc3ccccc3C)C2c2ccc3c(c2)OCO3)cc1OC (stereo not given) | -5 | -2 | -1 | 0 | -1 | 7 | .

Bioassay records as filed in PubChem.
